{"source": "ChEMBL document CHEMBL5154715", "about": "“Phenolic Lipids Derived from Cashew Nut Shell Liquid to Treat Metabolic Diseases” (J Med Chem, 2022)", "key": {"[1]": {"biological_target": "T1, Peroxisome proliferator-activated receptor delta (Homo sapiens) (UniProt Q03181)", "T1 sequence (whole entry)": "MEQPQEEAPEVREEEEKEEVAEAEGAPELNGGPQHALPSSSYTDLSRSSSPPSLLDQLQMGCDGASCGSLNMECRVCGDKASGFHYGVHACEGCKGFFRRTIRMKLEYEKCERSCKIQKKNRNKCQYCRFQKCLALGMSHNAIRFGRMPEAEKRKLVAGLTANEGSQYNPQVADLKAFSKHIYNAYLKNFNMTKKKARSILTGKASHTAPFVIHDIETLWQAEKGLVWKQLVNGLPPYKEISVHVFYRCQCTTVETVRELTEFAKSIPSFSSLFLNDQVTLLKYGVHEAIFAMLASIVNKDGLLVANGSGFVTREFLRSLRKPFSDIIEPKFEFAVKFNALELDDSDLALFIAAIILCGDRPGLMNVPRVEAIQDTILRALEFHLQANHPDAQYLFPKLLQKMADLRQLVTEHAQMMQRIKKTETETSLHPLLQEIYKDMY", "test": "Stabilization of human PPARdelta LBD assessed as change in melting temperature at 50 uM by thermal shift assay", "summary_of_the_method": "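Purified hPPAR LBD at 1 mg/mL (∼25 μM) with ligand (α-LBD at 25 μM; γ- and δ-LBD at 50 μM). Static light scattering at 473 nm from 25 to 70 °C in 0.5 °C steps, 1 °C/min. Tm from four-parameter fit; ΔTm relative to DMSO; mean ± SEM, N = 3.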"}, "[2]": {"biological_target": "T2, Peroxisome proliferator-activated receptor alpha (Mus musculus) (UniProt P23204)", "T2 sequence (whole entry)": "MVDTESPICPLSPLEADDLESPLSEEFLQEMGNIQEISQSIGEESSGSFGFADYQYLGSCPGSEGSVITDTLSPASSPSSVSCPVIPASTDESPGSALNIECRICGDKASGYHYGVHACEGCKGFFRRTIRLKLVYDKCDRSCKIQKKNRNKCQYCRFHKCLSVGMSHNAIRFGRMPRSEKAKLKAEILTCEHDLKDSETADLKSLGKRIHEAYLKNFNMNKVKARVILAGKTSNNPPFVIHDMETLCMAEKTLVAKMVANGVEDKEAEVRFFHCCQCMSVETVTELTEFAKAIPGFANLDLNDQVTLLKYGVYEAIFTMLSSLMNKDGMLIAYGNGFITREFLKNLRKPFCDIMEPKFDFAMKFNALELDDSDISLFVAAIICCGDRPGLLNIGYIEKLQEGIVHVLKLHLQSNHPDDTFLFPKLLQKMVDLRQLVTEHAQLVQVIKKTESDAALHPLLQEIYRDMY", "test": "Agonist activity at human PPARalpha in mouse hepatocytes assessed as induction of cd36 mRNA expression at 50 uM incubated for 16 hrs by quantitative real-time PCR analysis", "type": "cell-based", "conditions": "Hepatocyte, filed as agonist", "summary_of_the_method": "(§1)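 Collagenase-perfused mouse primary hepatocytes from WT mice, plated 2 h in attachment medium, overnight in M199 with 5% charcoal-stripped FBS and 1 nM insulin. Treated next day in serum-free M199 with 50 μM compound for 16 h. RNA qPCR (SYBR Green), comparative Ct method.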"}, "[3]": {"biological_target": "T2, Peroxisome proliferator-activated receptor alpha (Mus musculus)", "test": "Agonist activity at human PPARalpha in mouse hepatocytes assessed as induction of Pdk4 mRNA expression at 50 uM incubated for 16 hrs by quantitative real-time PCR analysis", "type": "cell-based", "conditions": "Hepatocyte, filed as agonist", "summary_of_the_method": "as §1"}, "Danio rerio [4]": {"system": "Danio rerio", "test": "In vivo agonist activity at human GFP-tagged PPARalpha in transgenic zebrafish assessed as increase in GFP expression in heart at 5 uM measured after 14 hrs by microscopy"}, "Danio rerio [5]": {"system": "Danio rerio", "test": "In vivo agonist activity at human GFP-tagged PPARalpha in transgenic zebrafish assessed as increase in GFP expression in muscle at 5 uM measured after 14 hrs by microscopy"}, "Danio rerio [6]": {"system": "Danio rerio", "test": "In vivo agonist activity at human GFP-tagged PPARalpha in transgenic zebrafish assessed as increase in GFP expression in CNS at 5 uM measured after 14 hrs by microscopy"}, "Danio rerio [7]": {"system": "Danio rerio", "test": "In vivo agonist activity at human GFP-tagged PPARalpha in transgenic zebrafish assessed as increase in GFP expression in epidermis at 5 uM measured after 14 hrs by microscopy"}, "Danio rerio [8]": {"system": "Danio rerio", "test": "In vivo agonist activity at human GFP-tagged PPARalpha in transgenic zebrafish assessed as increase in GFP expression in retina at 5 uM measured after 14 hrs by microscopy"}, "[9]": {"biological_target": "T2, Peroxisome proliferator-activated receptor alpha (Mus musculus)", "test": "Agonist activity at human PPARalpha in mouse hepatocytes assessed as induction of fabp1 mRNA expression at 50 uM incubated for 16 hrs by quantitative real-time PCR analysis", "type": "cell-based", "conditions": "Hepatocyte, filed as agonist", "summary_of_the_method": "as §1"}, "[10]": {"biological_target": "T2, Peroxisome proliferator-activated receptor alpha (Mus musculus)", "test": "Agonist activity at human PPARalpha in mouse hepatocytes assessed as induction of Fgf21 mRNA expression at 50 uM incubated for 16 hrs by quantitative real-time PCR analysis", "type": "cell-based", "conditions": "Hepatocyte, filed as agonist", "summary_of_the_method": "as §1"}, "Danio rerio [11]": {"system": "Danio rerio", "test": "In vivo agonist activity at human GFP-tagged PPARalpha in transgenic zebrafish assessed as increase in GFP expression in brain at 1.5 uM measured after 14 hrs by microscopy"}, "Danio rerio [12]": {"system": "Danio rerio", "test": "In vivo agonist activity at human GFP-tagged PPARgamma in transgenic zebrafish assessed as increase in GFP expression in muscle at 1 uM measured after 14 days by microscopy", "type": "functional, organism-based", "conditions": "time 14.0 day"}, "Danio rerio [13]": {"system": "Danio rerio", "test": "In vivo agonist activity at human GFP-tagged PPARalpha in transgenic zebrafish assessed as increase in GFP expression in yolk sac at 1.5 uM measured after 14 hrs by microscopy"}, "Danio rerio [14]": {"system": "Danio rerio", "test": "In vivo agonist activity at human GFP-tagged PPARgamma in transgenic zebrafish assessed as increase in GFP expression in CNS at 1 uM measured after 14 days by microscopy", "type": "functional, organism-based", "conditions": "time 14.0 day"}, "Danio rerio [15]": {"system": "Danio rerio", "test": "In vivo agonist activity at human GFP-tagged PPARalpha in transgenic zebrafish assessed as increase in GFP expression in heart at 1.5 uM measured after 14 hrs by microscopy"}, "Danio rerio [16]": {"system": "Danio rerio", "test": "In vivo agonist activity at human GFP-tagged PPARalpha in transgenic zebrafish assessed as increase in GFP expression in muscle at 1.5 uM measured after 14 hrs by microscopy"}}, "note": "Calls of active or inactive are those of the source. The calls are words filed in the database; no cut-off is given here."}
{"smiles": "O=C(O)COc1ccc(SCC=C(c2ccc(Br)cc2)c2ccc(Br)cc2)cc1Cl", "values": [{"measurement": "ΔTm", "setting": "[1]", "value": 7.7, "unit": "°C"}]}
{"smiles": "Cc1cccc(Nc2cc(Cl)nc(SCC(=O)O)n2)c1C", "values": [{"measurement": "Activity", "setting": "[2]", "value": "Active"}, {"measurement": "Activity", "setting": "[3]", "value": "Active"}, {"measurement": "Activity", "setting": "Danio rerio [4]", "value": "Active"}, {"measurement": "Activity", "setting": "Danio rerio [5]", "value": "Active"}, {"measurement": "Activity", "setting": "Danio rerio [6]", "value": "Active"}, {"measurement": "Activity", "setting": "Danio rerio [7]", "value": "Active"}, {"measurement": "Activity", "setting": "Danio rerio [8]", "value": "Active"}, {"measurement": "Activity", "setting": "[9]", "value": "Active"}, {"measurement": "Activity", "setting": "[10]", "value": "Active"}]}
{"smiles": "Cc1cc(SCc2sc(-c3ccc(C(F)(F)F)c(F)c3)nc2C)ccc1OCC(=O)O", "values": [{"measurement": "Activity", "setting": "Danio rerio [11]", "value": "Active"}, {"measurement": "Activity", "setting": "Danio rerio [12]", "value": "Active"}, {"measurement": "Activity", "setting": "Danio rerio [13]", "value": "Active"}, {"measurement": "Activity", "setting": "Danio rerio [14]", "value": "Active"}, {"measurement": "Activity", "setting": "Danio rerio [15]", "value": "Active"}, {"measurement": "Activity", "setting": "Danio rerio [16]", "value": "Active"}]}
